Sampled rows, rich in hits. Any-hit rate of the full collection: about 1.8%.
HTRA1 inhibitor – blocks human HTRA1 serine peptidase; recombinant HTRA1, FP-rhodamine activity-based probe, fluorescence polarization; inhibition, % at 5.96 µM; 0.5% of 340,000 active; AID 504803; in the data active = inhibition above about 36%;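 also: 0% = enzyme with DMSO and 100% = wells lacking enzyme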
DDE Tn6 FP inh – inhibitors of Tn6 peptide binding to human fibrin DD(E); Fibrin DD(E) TRITC-Tn6 fluorescence polarization displacement; inhibition, % at 8.3 µM; 0.21% of 370,000 active; AID 720509;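 active = inhibition above a per-campaign cutoff: mean of compounds within control limits plus 3 SD, cut at about 15% in these data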;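 also: 0% = median of all compound wells on the plate and 100% = blocking peptide control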
Target sequence (P02675 whole entry, looked up): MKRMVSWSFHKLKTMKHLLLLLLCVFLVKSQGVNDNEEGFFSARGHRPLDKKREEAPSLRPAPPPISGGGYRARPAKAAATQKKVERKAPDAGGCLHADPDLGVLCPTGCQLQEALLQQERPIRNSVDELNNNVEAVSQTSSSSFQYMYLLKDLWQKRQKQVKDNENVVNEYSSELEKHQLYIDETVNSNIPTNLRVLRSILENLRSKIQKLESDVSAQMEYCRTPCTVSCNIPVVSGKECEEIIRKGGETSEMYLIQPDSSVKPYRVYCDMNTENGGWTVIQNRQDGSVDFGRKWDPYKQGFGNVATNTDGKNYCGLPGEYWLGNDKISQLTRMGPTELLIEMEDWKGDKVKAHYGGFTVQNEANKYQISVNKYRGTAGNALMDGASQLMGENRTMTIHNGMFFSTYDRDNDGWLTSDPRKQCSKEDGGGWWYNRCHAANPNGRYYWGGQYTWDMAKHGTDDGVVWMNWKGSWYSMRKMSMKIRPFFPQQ
SIAE inh – human SIAE inhibition, primary screen; 0.69% of 370,000 active; inhibition, % at 9.66 µM; AID 1053197; SIAE FP-Rh probe binding, fluorescence polarization; Q9HAT2;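 active = inhibition above a cutoff: mean of compounds within the control limits plus 3 SD of those, cut at about 17% in these data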;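 also: 0% = plate median of compound wells and 100% = probe without SIAE protein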
TCR CD3 inh – human TCR-CD3 binding inhibition. TAMRA-labeled TCR probe fluorescence, biochemical. inhibition, % at 9.4 µM. 0.37% of 360,000 active; in the data active = inhibition above about 19%;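 also: recombinant mutant TCR 2C K166C tagged with TAMRA read by polarization; 0% = receptor in buffer alone and 100% = receptor with positive control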
ABHD4 inh – ABHD4 (mouse) inhibition, primary FP screen; Q8VD66; purified mABHD4, FP-Rh probe fluorescence polarization; inhibition, % at 8.92 µM; 0.54% of 370,000 active;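 active = inhibition exceeding the mean over every tested compound plus 3 SD, cut at about 30% in these data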;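 also: 0% = plate median of compound wells and 100% = S159A mutant with DMSO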
Target sequence (Q8VD66 whole entry, looked up): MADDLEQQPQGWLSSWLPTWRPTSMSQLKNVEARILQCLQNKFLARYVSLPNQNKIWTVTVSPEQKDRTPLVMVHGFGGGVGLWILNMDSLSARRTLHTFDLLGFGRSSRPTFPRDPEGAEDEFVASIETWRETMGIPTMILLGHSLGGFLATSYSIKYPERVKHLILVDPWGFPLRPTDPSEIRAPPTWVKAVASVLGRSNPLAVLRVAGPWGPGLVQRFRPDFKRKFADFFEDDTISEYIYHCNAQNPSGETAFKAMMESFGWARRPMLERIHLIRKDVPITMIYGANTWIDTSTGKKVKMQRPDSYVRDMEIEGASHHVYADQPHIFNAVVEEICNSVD
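Assay system: mouse ABHD4 enzyme, wild type / Also added: fluorescent activity-based probe FP-Rh / Doses: single nominal dose of 8.92 µM, 0.89% DMSO final / Timing: 45 min compound pre-incubation plus 60 min probe step, 25 °C / Signal: FP readout, ex 525 nm / em 598 nm / Control set: S159A mutant/DMSO as 100%, compound-well median as 0%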
DDE Tn7 FP inh – inhibitors of Tn7 peptide binding to human fibrin DD(E); P02675; FP displacement of FITC-Tn7 peptide from fibrin DD(E); 0% = median of compound wells per plate; inhibition, % at 8.3 µM; 0.13% of 370,000 active;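 active = inhibition above the mean of compounds falling within the control limits plus 3 SD of them, cut at about 14% in these data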;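 also: 0% = plate median of compound wells and 100% = 10 µM Aha-Tn7 peptide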
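Assay system: human fibrin DD(E). Input: DD(E) 2 µM final. Medium: Tris buffer with calcium and detergent, pH 7.8. Compound dosing: single point at 8.3 µM. Timing: 10 min plus 3 h, room temperature. Technique: fluorescence polarization of the labelled Tn7 tracer. Read-out: percent inhibition. Replicates: singlicate testing.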
Tn7 DDE conf – confirmation of inhibitors of Tn7 binding to human fibrin DD(E) | shares compounds with DDE Tn7 FP inh | FP displacement of TRITC-Tn7 peptide from DD(E); 0% set at plate's compound-well median | inhibition, % at 8.3 µM | 5% of 460 active | AID 720628;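 active = inhibition above the campaign cutoff, the mean of compounds within control limits plus 3 SD, cut at about 14% in these data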;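 also: 100% = median FP of high control wells holding Aha-Tn7 inhibitor peptide; displacers lower polarization since freed probe rises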
Tn7 DDE ctr – counter-screen hit for Tn7 peptide-fibrin DD(E) binding disruption; shares compounds with DDE Tn7 FP inh; TRITC-Tn7 probe displacement, fluorescence polarization; inhibition, % at 8.3 µM; 3% of 460 active;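 active = inhibition above the cutoff, the mean of compounds lying between the control bounds plus 3 SD of those compounds, cut at about 17% in these data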;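 also: 0% = median of compound sample wells and 100% = excess unlabeled Aha-Tn7 peptide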
An asterisk follows results filed as active; . = no result shown.

SMILES | HTRA1 inhibitor | DDE Tn6 FP inh | SIAE inh | TCR CD3 inh | ABHD4 inh | DDE Tn7 FP inh | Tn7 DDE conf | Tn7 DDE ctr
COc1ccc(NC(=S)N2CCN(Cc3ccccc3)CC2)c(OC)c1 | -1.3 | -2.7 | 3.3 | -5.8 | -0.7 | 14.7* | 4.0 | 6.4
Cc1cc(Br)cc(Cl)c1OCC(=O)N1CCN(C(=O)c2ccco2)CC1 | 1.0 | 5.3 | 2.6 | 2.5 | 2.8 | 6.0 | . | .
Cc1cc(C)c(NC(=S)N(CCN2CCCCC2)Cc2ccco2)c(C)c1 | -1.5 | -9.6 | 9.5 | -0.9 | -0.8 | 1.3 | . | .
COc1ccc2[nH]c(=O)c(CN(C(=O)c3ccncc3)C(C)C)cc2c1 | -1.6 | -7.2 | -4.6 | 0.0 | -0.3 | -5.1 | . | .
COc1cc(C2c3cc4c(cc3OC(NCc3ccccc3)C2C)OCO4)cc(OC)c1OC (stereo not drawn) | 1.5 | 1.8 | -1.1 | 2.2 | 2.4 | 13.9* | -2.2 | -3.3
C[C@@H]1CN([C@@H](C)CO)C(=O)c2cc(NS(=O)(=O)c3ccc(Cl)cc3)ccc2O[C@H]1CN(C)Cc1ccncc1 | -4.7 | 10.1 | 2.7 | -2.7 | -2.3 | 1.1 | . | .
CCOC(=O)[C@H]1[C@H]2COc3ccc(Br)cc3[C@@H]2N2C(=O)CN(Cc3ccccc3)C(=O)[C@@]12C | -9.1 | 4.5 | -5.3 | -3.7 | -5.2 | -1.3 | . | .
COc1ccccc1-c1cc(N)n(S(=O)(=O)c2ccc(F)c(C)c2)n1 | -6.4 | 6.2 | 11.8 | -6.1 | -5.7 | 14.4* | -2.1 | -7.5
Cc1cc(-c2cc(NC(=O)Cc3c(C)[nH]c4ccccc34)ccc2N(C)c2cccnc2)ccc1F | . | -3.5 | 6.9 | -2.7 | 27.4 | -0.4 | . | .
O=C(c1ccc(F)cc1)n1ccc2ccc(-c3ccc4ccn(Cc5ccccc5)c4c3)cc21 | . | 8.8 | 0.8 | . | -6.3 | -3.0 | . | .
O=C(COc1ccccc1)NCC(=O)Nc1ccncc1 | -4.3 | -3.2 | -1.5 | -4.9 | -12.3 | 3.9 | . | .
CCN(CC)S(=O)(=O)c1cccc(NC(=O)CC2CCCC2)c1 | -5.5 | 4.9 | 3.1 | -0.2 | 3.2 | -1.4 | . | .
COC(=O)c1c(C)oc2ccc(OC(=O)N3CCOCC3)cc12 | -4.0 | -4.5 | 1.3 | 5.4 | 19.9 | -11.9 | . | .
C/C(=N\NC(=O)c1c[nH]c2ccccc12)c1ccc(C)o1 | -0.7 | -5.4 | -0.5 | 0.2 | -15.7 | 0.8 | . | .
CCOC(=O)Cc1nc(N2CCN(C=O)CC2)c2c(C)c(C(=O)OCC)sc2n1 | . | 0.5 | 2.8 | . | -2.1 | -3.7 | . | .
COc1ccc(CNC(=O)C(OC(=O)c2ccco2)c2ccccc2F)cc1 (stereo not drawn) | -3.5 | -3.0 | -2.6 | 0.7 | -1.4 | 14.2* | 4.7 | 5.3
Oc1cccc(Nc2ccccc2)c1 | 1.0 | 2.1 | 12.6 | 7.9 | -2.0 | 14.2* | 7.0 | 3.8
COc1cc2c(c(OC)c1OC)-c1ccc(NCc3ccccc3)c(=O)cc1C(NC(C)=O)CC2 (stereo not drawn) | -0.6 | -1.4 | 7.6 | 8.6 | 1.4 | 14.6* | -6.7 | -10.6
CCC(CC)C(=O)c1c[nH]c(C(=O)NCc2ccccc2)c1 | -2.9 | -0.8 | -2.3 | 8.2 | -1.3 | 14.4* | 0.4 | -1.5
COc1ccc(NC(=O)C[C@H]2C(=O)N(c3ccc(Br)cc3)C[C@@H]2c2ccc(OC)cc2)cc1 | -25.7 | 8.8 | -1.8 | 4.3 | -5.6 | 14.1* | 5.4 | 0.4
CNCCC1Sc2ccccc2Oc2ccccc21 (stereo not drawn) | -4.3 | 8.5 | 1.4 | 1.8 | 3.5 | 14.0* | -0.5 | -1.7
Cn1c(Cc2cccs2)nnc1SCC(=O)Nc1ccc2c(c1)OCCO2 | . | -1.0 | 2.5 | . | 3.4 | -3.7 | . | .
Cc1cc(C)cc(NC(=O)N2CCN(Cc3ccc4c(c3)OCO4)CC2)c1 | 6.8 | -1.5 | -3.3 | 5.5 | -1.1 | 14.0* | 1.8 | 0.0
N#CC1=C(N)C(C#N)(C#N)[C@H](c2c(F)cccc2F)[C@H]2CC3(CC=C12)OCCO3 | -3.8 | -1.3 | 0.0 | 2.2 | 4.5 | 15.6* | -2.0 | -10.4
Cc1ccc(-c2csc3ncnc(N4CCN(S(=O)(=O)c5ccc(C#N)cc5)CC4)c23)cc1 | -2.4 | 2.6 | -4.7 | -3.8 | -0.6 | 0.0 | . | .
SMILES | HTRA1 inhibitor | DDE Tn6 FP inh | SIAE inh | TCR CD3 inh | ABHD4 inh | DDE Tn7 FP inh | Tn7 DDE conf | Tn7 DDE ctr
Cc1ccc(NC(=S)NCc2ccc(Cl)cc2)c(OC(F)F)c1 | -26.7 | 6.8 | -2.8 | -1.2 | -17.2 | 13.9* | 10.6 | -0.1
CC(=N\NC(=O)c1ccc([N+](=O)[O-])cc1)/C(=N/O)C(=O)Nc1ccccc1 | 14.1 | -0.6 | 6.5 | -3.2 | 5.5 | 15.7* | 1.4 | 0.9
N#CC(C#N)=c1ccc2c(c1)N1C3=C(CCCC3)CC3CCCCC31N=2 (stereo not drawn) | 19.2 | 2.1 | 6.9 | -8.0 | 7.4 | -4.8 | . | .
NC(=O)C(CCc1nc2ccccc2[nH]1)NS(=O)(=O)c1ccccc1 (stereo not drawn) | -7.4 | 4.7 | -3.6 | 0.5 | 2.6 | 14.9* | 6.2 | -0.2
Clc1ccc(C2Nc3cccc4cccc(c34)N2)cc1Cl | 20.8 | 2.0 | 5.0 | -6.1 | 13.8 | -6.4 | . | .
CC(C)C[C@H](NC1(C(=O)NC2CCCCC2)CCC1)C(=O)NCC(c1ccccc1)c1ccccc1 | . | -3.7 | -5.2 | . | 7.1 | -1.3 | . | .
O=C(c1cccs1)N1CCC(Cc2ccccc2)CC1 | -3.0 | -9.6 | 1.8 | 0.3 | -7.3 | 14.1* | -6.0 | -8.1
Cc1nc2c(C)cccc2cc1C(=O)N/N=C/c1ccc(C(=O)O)cc1 | . | -5.3 | -3.6 | 3.6 | -5.5 | 5.4 | . | .
CCOC(=O)Cn1nc(-c2ccc(F)cc2)oc1=O | 0.8 | 1.7 | 7.7 | 0.7 | 0.3 | 14.3* | -0.4 | -1.0
O=C(OCc1cn([C@H]2CN(C(=O)C3CCCCC3)[C@@H](c3ccccc3)C[C@@H]2O)nn1)c1ccccc1 | -11.2 | 7.1 | 0.8 | 1.4 | -3.2 | 14.9* | 3.2 | 6.0
O=C(OCC(=O)N1CCN(C(=O)COC(=O)c2ccc(O)cc2O)CC1)c1ccc(O)cc1O | -4.2 | 0.0 | -7.9 | 1.9 | 1.8 | 2.5 | . | .
O=C1/C(=C/c2ccc(O)c([N+](=O)[O-])c2)SC(=S)N1Cc1ccccc1 | 3.0 | 1.4 | 2.7 | 1.4 | 5.4 | 7.1 | . | .
O=C1CCCC2=C1C(c1ccsc1)CC(=O)N2c1ccccc1F (stereo not drawn) | 3.1 | 4.0 | -10.0 | -4.9 | 5.1 | 14.8* | 1.2 | -2.2
CN(C(=O)c1ccccc1OCC(=O)Nc1ccc(Br)cc1)c1ccccc1 | . | 9.6 | -15.3 | . | -11.2 | 5.3 | . | .

Assay outcomes deposited in PubChem by The Scripps Research Institute Molecular Screening Center.
